In ChEMBL document CHEMBL4402595, “Discovery of Orally Bioavailable Chromone Derivatives as Potent and Selective BRD4 Inhibitors: Scaffold Hopping, Optimization, and Pharmacological Evaluation” (J Med Chem, 2020):
The source made the active and inactive calls. The rule behind the calls is not given here.

What was measured:
[1] = biological target: T1, Bromodomain-containing protein 4 (Homo sapiens, UniProt O60885); test: Inhibition of BRD4 in poly(I:C)-stimulated human SAECs TLR3-inducible IL-6 gene expression at 10 uM pre-incubated for 24 hrs before poly(I:C) stimulation for 4 hrs by qRT-PCR analysis relative to control
[2] = Cmax in Sprague-Dawley rat at 10 mg/kg, iv measured after 2 to 26 hrs; type: ADME, organism-based; set-up: dose 10 mg/kg, route intravenous; conditions: in vivo
Mus musculus [3] = test: (§1) Antiinflammatory activity in C57BL6/J mouse model of TLR3-induced acute airway inflammation assessed as inhibition of elevated neutrophils in BALF at 10 mg/kg, ip pre-treated 1 day before poly(I:C) stimulation followed by compound re-dosing at 10 mg/kg, ip before another poly(I:C) stimulation and measured after 1 day post last poly(I:C) stimulation; type: functional, organism-based
Method in brief: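 Male C57BL/6J mice, 12 weeks old, 5 per group, dosed 10 mg/kg one day before and again immediately before intranasal poly(I:C) (300 μg/50 μL PBS). BALF was collected 1 day later. Total viable cells were counted by trypan blue with a hemocytometer. Neutrophils were counted as a differential of 300 cells on Wright-Giemsa stained cytospins.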

Mus musculus [4] = test: as §1, with “ISG54 gene expression” for “neutrophils”, “lung” for “BALF”; type: functional, organism-based
Method in brief: (§2)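 Male C57BL/6J mice, 12 weeks old, 5 per group, dosed 10 mg/kg one day before challenge and again immediately before intranasal poly(I:C) (300 μg in 50 μL PBS). Controls were vehicle alone and poly(I:C) alone. Lungs were taken 1 day later. Gene expression in lung tissue was measured by qRT-PCR, normalized to PPIA.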

[5] = Oral bioavailability in Sprague-Dawley rat at 20 mg/kg measured after 2 to 26 hrs; type: ADME, organism-based; conditions: in vivo
Method in brief: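 Male Sprague-Dawley rats received a single dose either intravenously (10 mg/kg) or orally. Plasma concentration–time curves were followed after each route. Total clearance (CL) came from the i.v. arm, and oral bioavailability (F) was derived by comparing the p.o. and i.v. profiles.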

[6] = biological target: T1, Bromodomain-containing protein 4; test: Inhibition of BRD4 in poly(I:C)-stimulated human SAECs TLR3-inducible CIG5 gene expression at 10 uM pre-incubated for 24 hrs before poly(I:C) stimulation for 4 hrs by qRT-PCR analysis relative to control
Mus musculus [7] = test: as §1, with “KC gene expression” for “neutrophils”, “lung” for “BALF”; type: functional, organism-based; method in brief: as §2
Mus musculus [8] = test: In-vivo inhibition of BRD4 in C57BL6/J mouse model of TLR3-induced acute airway inflammation assessed as reduction in H3K122Ac levels in lung at 10 mg/kg, ip pre-treated 1 day before poly(I:C) stimulation followed by compound re-dosing at 10 mg/kg, ip before another poly(I:C) stimulation and measured after 1 day post last poly(I:C) stimulation by immunofluorescence staining; type: functional, organism-based
Method in brief: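 Male C57BL/6J mice, 5 per group, dosed 10 mg/kg before and again at intranasal poly(I:C) challenge (300 μg). Lungs were taken 1 day later, paraffin sections made, and antigen retrieved at pH 9.0. Sections were stained with anti-acetyl-H3K122 and an Alexa 568 secondary with DAPI, imaged by confocal at 63×, and total fluorescence reported as fold change.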

Mus musculus [9] = test: Antiinflammatory activity in C57BL6/J mouse model of TLR3-induced acute airway inflammation assessed as inhibition of elevated MCP1 levels in BALF at 10 mg/kg, po pre-treated 1 day before poly(I:C) stimulation followed by compound re-dosing at 10 mg/kg, po before another poly(I:C) stimulation and measured after 1 day post last poly(I:C) stimulation by cytokine Bio-Plex assay; type: functional, organism-based
Method in brief: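 Male C57BL/6J mice, 12 weeks old, 5 per group, dosed 10 mg/kg the day before and again immediately before intranasal poly(I:C) (300 μg in 50 μL PBS). BALF was collected 1 day later by two 1 mL PBS lavages and centrifuged at 800 × g for 5 min at 4 °C. Supernatant cytokines were measured by multiplex bead immunoassay against recombinant standards in triplicate.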

[10] = biological target: T1, Bromodomain-containing protein 4; test: Inhibition of BRD4 in poly(I:C)-stimulated human SAECs assessed as reduction in H3K122Ac levels at 10 uM pre-incubated for 24 hrs before poly(I:C) stimulation for 4 hrs by immunofluorescence staining
[11] = Unbound fraction in human plasma at 2 uM; type: ADME, cell-free
CYP2C8 = biological target: T2, CYP2C8 (Homo sapiens, UniProt P10632); test: Inhibition of CYP2C8 (unknown origin) at 10 uM relative to control; type: ADME
T2 sequence (P10632 whole entry): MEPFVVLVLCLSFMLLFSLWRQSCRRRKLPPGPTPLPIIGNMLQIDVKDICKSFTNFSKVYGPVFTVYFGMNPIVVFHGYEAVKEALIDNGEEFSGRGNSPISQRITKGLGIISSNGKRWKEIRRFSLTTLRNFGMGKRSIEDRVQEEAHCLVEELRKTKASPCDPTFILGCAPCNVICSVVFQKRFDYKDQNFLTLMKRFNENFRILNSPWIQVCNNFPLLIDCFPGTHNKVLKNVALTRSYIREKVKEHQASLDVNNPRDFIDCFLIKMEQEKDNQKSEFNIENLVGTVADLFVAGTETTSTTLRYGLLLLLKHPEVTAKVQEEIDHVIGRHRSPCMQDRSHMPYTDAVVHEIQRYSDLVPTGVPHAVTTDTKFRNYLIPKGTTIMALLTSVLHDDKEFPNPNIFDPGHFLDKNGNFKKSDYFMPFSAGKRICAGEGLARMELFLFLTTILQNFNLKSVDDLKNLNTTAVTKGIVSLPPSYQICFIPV

CYP2B6 = biological target: T3, CYP2B6 (Homo sapiens, UniProt P20813); test: Inhibition of CYP2B6 (unknown origin) at 10 uM relative to control; type: ADME
T3 sequence (P20813 whole entry): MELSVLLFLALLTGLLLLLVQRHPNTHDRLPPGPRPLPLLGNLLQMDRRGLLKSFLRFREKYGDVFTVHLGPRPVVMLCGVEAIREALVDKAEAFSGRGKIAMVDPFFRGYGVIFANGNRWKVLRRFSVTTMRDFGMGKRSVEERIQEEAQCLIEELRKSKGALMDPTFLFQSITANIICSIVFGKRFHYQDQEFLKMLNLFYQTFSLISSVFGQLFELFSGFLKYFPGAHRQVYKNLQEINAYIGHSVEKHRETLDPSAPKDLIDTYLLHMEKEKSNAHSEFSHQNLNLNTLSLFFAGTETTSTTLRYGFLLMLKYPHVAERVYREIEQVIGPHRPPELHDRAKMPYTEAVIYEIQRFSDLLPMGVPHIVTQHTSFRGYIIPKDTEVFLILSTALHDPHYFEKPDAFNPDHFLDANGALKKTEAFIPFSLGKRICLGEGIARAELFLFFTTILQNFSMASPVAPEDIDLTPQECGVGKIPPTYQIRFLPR

CYP2C19 = CYP2C19 (Homo sapiens, UniProt P33261); test: Inhibition of CYP2C19 (unknown origin) at 10 uM relative to control; type: ADME
CYP2C19, sequence (P33261 whole entry): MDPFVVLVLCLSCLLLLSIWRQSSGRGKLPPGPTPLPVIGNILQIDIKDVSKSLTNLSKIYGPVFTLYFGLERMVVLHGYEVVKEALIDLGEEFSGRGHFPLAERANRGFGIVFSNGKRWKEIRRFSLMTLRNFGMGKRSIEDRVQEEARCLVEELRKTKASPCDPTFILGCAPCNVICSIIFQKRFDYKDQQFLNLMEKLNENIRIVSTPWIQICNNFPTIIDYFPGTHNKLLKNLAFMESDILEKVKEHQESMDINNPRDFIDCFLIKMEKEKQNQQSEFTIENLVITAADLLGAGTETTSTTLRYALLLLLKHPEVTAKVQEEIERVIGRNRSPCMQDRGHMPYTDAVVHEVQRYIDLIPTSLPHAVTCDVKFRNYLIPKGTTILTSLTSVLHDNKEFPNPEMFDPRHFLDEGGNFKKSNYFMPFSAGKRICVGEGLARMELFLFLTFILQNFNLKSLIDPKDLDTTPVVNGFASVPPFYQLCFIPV

CYP3A4 = CYP3A4 (Homo sapiens, UniProt P08684); test: Inhibition of CYP3A4 (unknown origin) at 10 uM using testosterone substrate relative to control; type: ADME; conditions: probe testosterone
CYP3A4, sequence (P08684 whole entry): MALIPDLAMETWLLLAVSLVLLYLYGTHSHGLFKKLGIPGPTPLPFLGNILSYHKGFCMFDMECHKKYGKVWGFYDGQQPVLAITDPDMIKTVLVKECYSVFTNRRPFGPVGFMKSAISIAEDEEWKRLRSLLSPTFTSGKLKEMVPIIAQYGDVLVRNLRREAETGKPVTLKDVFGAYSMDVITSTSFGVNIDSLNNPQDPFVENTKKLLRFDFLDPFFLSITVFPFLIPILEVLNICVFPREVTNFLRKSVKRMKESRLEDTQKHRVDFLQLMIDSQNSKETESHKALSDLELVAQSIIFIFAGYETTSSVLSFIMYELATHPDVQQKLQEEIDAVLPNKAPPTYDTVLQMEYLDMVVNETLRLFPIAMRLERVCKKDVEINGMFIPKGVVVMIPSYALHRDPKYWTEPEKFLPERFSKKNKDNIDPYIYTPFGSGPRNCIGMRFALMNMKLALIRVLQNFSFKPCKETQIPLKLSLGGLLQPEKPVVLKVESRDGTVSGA
Method in brief: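 The CYP3A4 assay was run with midazolam or with testosterone as substrate.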

[12] = Unbound fraction in mouse plasma at 2 uM; type: ADME, cell-free
[13] = Clearance in mouse liver microsomes; type: ADME, Microsome
CYP2C9 = CYP2C9 (Homo sapiens, UniProt P11712); test: Inhibition of CYP2C9 (unknown origin) at 10 uM relative to control; type: ADME
CYP2C9, sequence (P11712 whole entry): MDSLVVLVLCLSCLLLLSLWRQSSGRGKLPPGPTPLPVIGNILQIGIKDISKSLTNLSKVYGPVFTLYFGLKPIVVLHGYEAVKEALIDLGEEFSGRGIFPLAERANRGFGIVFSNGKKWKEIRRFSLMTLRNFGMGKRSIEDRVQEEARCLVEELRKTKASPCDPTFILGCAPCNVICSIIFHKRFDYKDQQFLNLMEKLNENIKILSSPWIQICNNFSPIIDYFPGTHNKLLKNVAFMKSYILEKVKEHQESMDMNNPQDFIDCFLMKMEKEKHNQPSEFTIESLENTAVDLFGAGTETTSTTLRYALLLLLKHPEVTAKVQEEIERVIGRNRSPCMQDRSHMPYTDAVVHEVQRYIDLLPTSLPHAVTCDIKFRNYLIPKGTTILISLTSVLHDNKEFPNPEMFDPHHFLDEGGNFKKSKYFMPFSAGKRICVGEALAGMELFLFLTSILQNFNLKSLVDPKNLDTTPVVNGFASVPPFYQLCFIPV

| inhibition [1] | Cmax [2] | F [5] | inhibition [6] | inhibition [10] | Fu [11] | inhibition at 10 µM (CYP2C8) | inhibition at 10 µM (CYP2B6) | inhibition at 10 µM (CYP2C19) | inhibition at 10 µM (CYP3A4) | Fu [12] | CLH [13] | inhibition at 10 µM (CYP2C9) | SMILES | inhibition (Mus musculus [3]) | inhibition (Mus musculus [4]) | inhibition (Mus musculus [7]) | inhibition (Mus musculus [8]) | inhibition (Mus musculus [9]) |
| --- | --- | --- | --- | --- | --- | --- | --- | --- | --- | --- | --- | --- | --- | --- | --- | --- | --- | --- |
| 100% | 2860 ng/mL | 38.2% | 99% | Active |  |  |  |  |  |  |  |  | COc1cc(OC)c2c(=O)cc(-c3cc(C)c(OC[C@H](O)CN4CCCCC4)c(C)c3)oc2c1 | Active | Active | Active | Active | Active |
|  | 2090 ng/mL | 35.3% |  |  | 17% | 17% | 27% | 1.7% | 8.2% | 12% | 25 µL/min/mg | 1.9% | COc1cc(OC)c2c(=O)cc(-c3cc(C)c(OC[C@H](O)CN4CCN(C)CC4)c(C)c3)oc2c1 | Active | Active | Active | Active | Active |
